Calls of active or inactive are those of the source. No cut-off for these calls is given here.
Tests used:
[1] = Inhibition of recombinant C-terminal His-tagged SARS coronavirus 1 3CL protease using Boc-Abu-Tle-Leu-Gln-AMC as substrate incubated for 5 mins by Cheng-Prusoff equation analysis; parameters: species or system Severe acute respiratory syndrome-related coronavirus
[2] = system: SARS-CoV-2; experiment: Antiviral activity against SARS coronavirus 2 infected in African green monkey Vero cells assessed as blockade of viral proliferation at 25 uM incubated for 48 hrs by cytopathic effect assay; format: functional, organism-based; settings: Severe acute respiratory syndrome coronavirus 2
[3] = Drug metabolism in human hepatocytes assessed as amide hydrolysis mediated HC-7 metabolite formation at 10 uM incubated upto 2 hrs by LC/UV/MS analysis; format: ADME, cell-based, Hepatocyte
How it was run: (§1)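 Hepatocytes were suspended at 6 × 10^5 viable cells/mL in KHB buffer and given compound at 10 μM. Incubation was 0 and 2 h at 37 °C under 5% CO2, stopped with acetonitrile. After centrifugation, supernatant metabolites were analysed by LC/UV/MS.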

[4] = target: T1, Cytochrome P450 1A2 (Homo sapiens, UniProt P05177); experiment: Inhibition of CYP1A2 in human liver microsome at 10 uM; format: toxicity; settings: microsomes
T1 sequence (P05177 whole entry): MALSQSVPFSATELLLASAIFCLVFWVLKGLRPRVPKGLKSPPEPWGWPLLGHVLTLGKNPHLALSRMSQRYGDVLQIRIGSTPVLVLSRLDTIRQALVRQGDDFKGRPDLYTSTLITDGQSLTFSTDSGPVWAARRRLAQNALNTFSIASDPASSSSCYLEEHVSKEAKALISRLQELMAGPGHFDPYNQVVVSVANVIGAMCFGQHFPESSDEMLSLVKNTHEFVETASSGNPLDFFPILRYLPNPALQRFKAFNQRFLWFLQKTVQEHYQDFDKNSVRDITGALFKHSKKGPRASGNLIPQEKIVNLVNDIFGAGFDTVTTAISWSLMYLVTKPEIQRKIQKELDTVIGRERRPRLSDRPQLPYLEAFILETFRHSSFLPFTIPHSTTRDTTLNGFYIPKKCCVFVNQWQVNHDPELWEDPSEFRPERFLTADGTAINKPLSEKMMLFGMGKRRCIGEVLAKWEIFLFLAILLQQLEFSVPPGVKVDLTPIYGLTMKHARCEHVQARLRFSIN
How it was run: (§2)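 Human liver microsomes (0.1 mg protein/mL) were mixed with compound at 10 μM and probe substrates in phosphate buffer pH 7.4: tacrine (CYP1A2), paclitaxel (2C8), tolbutamide (2C9), dextromethorphan (2D6) and midazolam (3A4). Reactions were started with an NADPH-generating system, run 10 min at 37 °C and stopped with acetonitrile. Metabolites were measured by LC/MS/MS and activity expressed as % remaining versus the no-inhibitor control.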

[5] = target: Cytochrome P450 3A4 (Homo sapiens, UniProt P08684); experiment: Inhibition of CYP3A4 in human liver microsome at 10 uM; format: toxicity; settings: microsomes; how it was run: as §2
[6] = Apparent permeability in human Caco-2 monolayer cells at 1 uM and measured upto 120 mins by LC-MS/MS analysis; format: ADME, cell-based
How it was run: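 Caco-2 monolayers were grown 21 days on 3.0 μm-pore inserts. They were preincubated 30 min at 37 °C in HBSS with 10 mM HEPES, pH 7.4, and TEER was checked before and after. Transport of compound at 1 μM was run at 37 °C, quantified by LC-MS/MS, and converted to apparent permeability.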

[7] = Protein binding in rat plasma incubated for 6 hrs by quadrupole mass spectrometry coupled UFLC analysis; format: ADME, cell-free; settings: read-out: PPB
[8] = Stability in rat plasma assessed as compound degradation incubated for 6 hrs by quadrupole mass spectrometry coupled UFLC analysis; format: ADME, cell-free
How it was run: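 Compound at 1 μM was incubated in rat plasma at 37 °C for 0, 1, 2 and 6 h. Remaining concentration was measured by LC/MS/MS.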

[9] = Half life in overnight-fasted Wistar rat at 0.1 mg/kg, iv measured upto 7 hrs by quadrupole mass spectrometry coupled UFLC analysis; format: ADME, organism-based; settings: in vivo
How it was run: (§3)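 Conscious, freely moving male Wistar rats received compound in saline at 4 mL/kg, either i.v. via jugular vein at 0.1 mg/kg or by oral gavage at 0.5 mg/kg. Cannula blood was sampled up to 7 h and plasma measured by LC-MS/MS. Analysis was noncompartmental (trapezoidal AUC); Cmax and tmax were taken as observed, and t1/2 from log-linear terminal regression over at least 3 points. Mean ± SD, n = 5.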

[10] = Cmax in overnight-fasted Wistar rat at 0.5 mg/kg, po measured upto 7 hrs by quadrupole mass spectrometry coupled UFLC analysis; format: ADME, organism-based; parameters: route oral, dose 0.5 mg/kg, time <=7; settings: in vivo; how it was run: as §3
[11] = AUC (0 to 7 hrs) in overnight-fasted Wistar rat at 0.1 mg/kg, iv measured upto 7 hrs by quadrupole mass spectrometry coupled UFLC analysis; format: ADME, organism-based; parameters: route intravenous, dose 0.1 mg/kg, time <=7; settings: in vivo
How it was run: (§4)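 Male Wistar rats, conscious and unrestrained, were given the compound in saline at 4 mL/kg, either as an i.v. bolus via the left jugular vein or by oral gavage. Heparinized blood was drawn from a cannula at set times up to 7 h and the plasma analysed by LC-MS/MS. AUC0–7 and AUC0–∞ came from noncompartmental trapezoidal analysis; mean ± SD, n = 5.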

[12] = AUC (0 to infinity) in overnight-fasted Wistar rat at 0.5 mg/kg, po measured upto 7 hrs by quadrupole mass spectrometry coupled UFLC analysis; format: ADME, organism-based; parameters: route oral, dose 0.5 mg/kg, time <=7; settings: in vivo; how it was run: as §4
[13] = Drug metabolism in human hepatocytes assessed as amide hydrolysis mediated HC-6 metabolite formation at 10 uM incubated upto 2 hrs by LC/UV/MS analysis; format: ADME, cell-based, Hepatocyte; how it was run: as §1
[14] = system: SARS-CoV-2; experiment: Antiviral activity against SARS coronavirus 2 infected in African green monkey VeroE6/TMPRSS2 cells upto 10 uM in presence of MDR-1 inhibitor CP-100356 measured after 24 hrs post-infection by qRT-PCR analysis; format: functional, organism-based; settings: Severe acute respiratory syndrome coronavirus 2; Vero; dose microM <=10, time 24.0 hrs
[15] = target: Voltage-gated inwardly rectifying potassium channel KCNH2 (Homo sapiens, UniProt Q12809); experiment: Inhibition of hERG expressed in CHO cells at > 100 uM by whole-cell patch-clamp voltage-clamp method; format: toxicity, cell-based
How it was run: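 hERG tail current was recorded by automated whole-cell patch clamp in CHO cells stably expressing hERG at room temperature. The pulse was +40 mV for 500 ms, then a ramp to −80 mV, repeated every 5 s. Compound was applied cumulatively at 5 min intervals. Verapamil served as positive control and DMSO as vehicle.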

[16] = AUC (0 to 7 hrs) in overnight-fasted Wistar rat at 0.5 mg/kg, po measured upto 7 hrs by quadrupole mass spectrometry coupled UFLC analysis; format: ADME, organism-based; parameters: route oral, dose 0.5 mg/kg, time <=7; settings: in vivo; how it was run: as §4
[17] = target: Cytochrome P450 2D6 (Homo sapiens, UniProt P10635); experiment: Inhibition of CYP2D6 in human liver microsome at 10 uM; format: toxicity; settings: microsomes; how it was run: as §2
[18] = Drug metabolism in human hepatocytes assessed as CYP450-catalysed oxidative pathway mediated metabolite formation at 10 uM incubated upto 2 hrs by LC/UV/MS analysis; format: ADME, cell-based, Hepatocyte; how it was run: as §1
[19] = Half life in overnight-fasted Wistar rat at 0.5 mg/kg, po measured upto 7 hrs by quadrupole mass spectrometry coupled UFLC analysis; format: ADME, organism-based; settings: in vivo; how it was run: as §3

Chain of Cytochrome P450 3A4 (P08684 whole entry): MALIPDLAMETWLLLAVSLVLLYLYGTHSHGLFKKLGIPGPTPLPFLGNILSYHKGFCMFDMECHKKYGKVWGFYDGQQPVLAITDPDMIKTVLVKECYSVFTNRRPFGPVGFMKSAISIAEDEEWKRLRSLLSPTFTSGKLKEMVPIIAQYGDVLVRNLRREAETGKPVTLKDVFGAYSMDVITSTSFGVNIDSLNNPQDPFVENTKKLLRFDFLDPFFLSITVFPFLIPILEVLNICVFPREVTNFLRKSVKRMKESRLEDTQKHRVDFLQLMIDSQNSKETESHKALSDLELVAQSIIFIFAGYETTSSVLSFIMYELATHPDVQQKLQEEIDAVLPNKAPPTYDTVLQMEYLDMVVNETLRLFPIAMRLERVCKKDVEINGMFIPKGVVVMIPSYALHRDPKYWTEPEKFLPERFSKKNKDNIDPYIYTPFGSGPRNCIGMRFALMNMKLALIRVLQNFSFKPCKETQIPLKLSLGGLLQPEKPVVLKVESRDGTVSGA
Chain of Cytochrome P450 2D6 (P10635 whole entry): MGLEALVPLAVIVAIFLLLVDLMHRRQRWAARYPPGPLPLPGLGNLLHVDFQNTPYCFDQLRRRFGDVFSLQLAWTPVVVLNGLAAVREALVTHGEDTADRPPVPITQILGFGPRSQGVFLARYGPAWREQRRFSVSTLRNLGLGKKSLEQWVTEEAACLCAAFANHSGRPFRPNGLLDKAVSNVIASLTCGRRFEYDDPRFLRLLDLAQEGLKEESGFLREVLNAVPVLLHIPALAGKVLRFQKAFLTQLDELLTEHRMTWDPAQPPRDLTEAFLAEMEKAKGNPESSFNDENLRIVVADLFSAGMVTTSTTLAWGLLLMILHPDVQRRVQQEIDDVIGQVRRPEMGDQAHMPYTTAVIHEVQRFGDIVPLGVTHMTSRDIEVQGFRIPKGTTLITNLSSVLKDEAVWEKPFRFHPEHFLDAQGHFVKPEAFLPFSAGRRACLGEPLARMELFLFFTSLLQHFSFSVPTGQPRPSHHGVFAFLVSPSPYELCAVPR
Chain of Voltage-gated inwardly rectifying potassium channel KCNH2 (Q12809 whole entry): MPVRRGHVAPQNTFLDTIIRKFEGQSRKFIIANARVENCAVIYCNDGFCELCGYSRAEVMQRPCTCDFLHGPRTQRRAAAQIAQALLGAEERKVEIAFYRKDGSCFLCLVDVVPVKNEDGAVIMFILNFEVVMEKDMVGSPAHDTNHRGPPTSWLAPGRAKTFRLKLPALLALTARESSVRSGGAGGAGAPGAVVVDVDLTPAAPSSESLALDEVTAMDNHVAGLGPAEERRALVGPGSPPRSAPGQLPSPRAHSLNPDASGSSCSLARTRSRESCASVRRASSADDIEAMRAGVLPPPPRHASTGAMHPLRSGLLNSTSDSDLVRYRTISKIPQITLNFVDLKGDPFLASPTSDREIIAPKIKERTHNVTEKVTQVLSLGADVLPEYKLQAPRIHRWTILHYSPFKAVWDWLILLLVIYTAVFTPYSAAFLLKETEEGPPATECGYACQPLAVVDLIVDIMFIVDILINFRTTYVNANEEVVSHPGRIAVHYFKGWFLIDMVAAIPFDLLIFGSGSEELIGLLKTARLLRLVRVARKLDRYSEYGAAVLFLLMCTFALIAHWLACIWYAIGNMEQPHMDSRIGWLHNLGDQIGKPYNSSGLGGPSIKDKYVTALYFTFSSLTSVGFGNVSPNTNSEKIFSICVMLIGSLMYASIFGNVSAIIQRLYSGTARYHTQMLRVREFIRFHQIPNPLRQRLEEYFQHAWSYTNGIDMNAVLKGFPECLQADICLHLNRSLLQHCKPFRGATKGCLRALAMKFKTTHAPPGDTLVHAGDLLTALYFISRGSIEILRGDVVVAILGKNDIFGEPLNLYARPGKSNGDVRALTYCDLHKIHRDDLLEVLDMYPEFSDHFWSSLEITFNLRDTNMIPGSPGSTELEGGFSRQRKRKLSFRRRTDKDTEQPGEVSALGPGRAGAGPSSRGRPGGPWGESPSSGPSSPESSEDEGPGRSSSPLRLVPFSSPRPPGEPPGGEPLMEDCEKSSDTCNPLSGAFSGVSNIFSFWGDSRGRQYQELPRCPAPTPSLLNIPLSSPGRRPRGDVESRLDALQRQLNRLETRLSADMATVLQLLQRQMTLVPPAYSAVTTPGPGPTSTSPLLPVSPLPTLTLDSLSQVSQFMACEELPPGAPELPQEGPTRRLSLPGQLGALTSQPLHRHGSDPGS

For `COc1cccc2[nH]c(C(=O)N[C@@H](CC(C)C)C(=O)N[C@@H](C[C@@H]3CCNC3=O)C(=O)c3nc4ccccc4s3)cc12`, the Ki [1] was 6.3 nM, the Activity [2] was “Active” and the Drug metabolism [3] was “Metabolite_Detected”. For the same compound, the “inhibition (INH)” value [4] was “Active”, the “inhibition (INH)” value [5] was “Not Active” and the Papp at 2 h, 1 µM [6] was 18.9 ×10⁻⁶ cm/s. The fraction unbound at 6 h [7] was 0.01, the Stability [8] was “Stable” and the half-life [9] was 2.97 h. The Cmax [10] was 1.08 ng/mL, the AUC(0-t) [11] was 19.3 ng·h/mL and the AUC(0-inf) [12] was 3.49 ng·h/mL. For the same compound, the Drug metabolism [13] was “Metabolite_Detected”, the Activity [14] was “Active” and the “inhibition (INH)” value [15] was “Not Active”. The AUC(0-t) [16] was 1.59 ng·h/mL, the “inhibition (INH)” value [17] was “Active” and the Drug metabolism [18] was “Metabolite_Detected”. For the same compound, the half-life [19] was 9.64 h.

Reference: ChEMBL document CHEMBL5042480, “3CL Protease Inhibitors with an Electrophilic Arylketone Moiety as Anti-SARS-CoV-2 Agents” (J Med Chem, 2022)
